Key:
[1] = biological target: Plasma kallikrein (Homo sapiens) (UniProt P03952); experiment: Inhibition against human plasma Kallikrein at 2 mM; type: cell-free
Method in brief: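 Human plasma kallikrein in 50 mM Tris/HCl, 100 mM NaCl, pH 8.44, with H-D-Pro-Phe-Arg-p-nitroanilide (S-2302) as chromogenic substrate. Percent inhibition was taken at 2.0 mM inhibitor against 0.1 mM S-2302 (Km = 0.604 mM).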

[2] = biological target: T1, Tissue-type plasminogen activator (Homo sapiens, UniProt P00750); experiment: Inhibition against Tissue plasminogen activator at 1 mM
Method in brief: (§1)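 Tissue-type plasminogen activator assayed by chromogenic amidolysis of H-D-Ile-Pro-Arg-p-nitroanilide (S-2288) in 0.2 M Tris/AcOH, pH 8.00. Percent inhibition was measured at 1.0 mM inhibitor against 0.3 mM S-2288 (Km = 0.673 mM). Separate Ki work used 0.1–0.9 mM S-2288.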
Target sequence in this assay (P00750 36-562 limits assumed): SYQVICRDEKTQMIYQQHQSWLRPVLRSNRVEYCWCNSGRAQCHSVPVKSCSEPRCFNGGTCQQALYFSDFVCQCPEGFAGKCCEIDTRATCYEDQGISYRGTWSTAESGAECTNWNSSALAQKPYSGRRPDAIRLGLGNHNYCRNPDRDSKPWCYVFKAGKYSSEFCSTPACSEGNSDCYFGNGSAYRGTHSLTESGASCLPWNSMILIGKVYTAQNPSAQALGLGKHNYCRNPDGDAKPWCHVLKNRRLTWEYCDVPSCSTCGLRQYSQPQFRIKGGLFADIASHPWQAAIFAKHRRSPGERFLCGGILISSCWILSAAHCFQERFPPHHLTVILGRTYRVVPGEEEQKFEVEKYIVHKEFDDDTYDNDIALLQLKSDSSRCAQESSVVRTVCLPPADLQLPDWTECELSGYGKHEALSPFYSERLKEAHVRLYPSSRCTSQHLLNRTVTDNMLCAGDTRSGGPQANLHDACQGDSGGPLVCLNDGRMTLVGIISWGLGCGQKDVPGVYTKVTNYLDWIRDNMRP

[3] = biological target: T2, Urokinase-type plasminogen activator (Homo sapiens, UniProt P00749); experiment: log1/Ki value was calculated against Urokinase-type plasminogen activator; settings: read-out: Log 1/Ki (converted)
Serine protease 1 [4] = biological target: T3, Serine protease 1 (Bos taurus, UniProt P00760); experiment: Inhibition against Trypsin
T3 sequence (P00760 whole entry): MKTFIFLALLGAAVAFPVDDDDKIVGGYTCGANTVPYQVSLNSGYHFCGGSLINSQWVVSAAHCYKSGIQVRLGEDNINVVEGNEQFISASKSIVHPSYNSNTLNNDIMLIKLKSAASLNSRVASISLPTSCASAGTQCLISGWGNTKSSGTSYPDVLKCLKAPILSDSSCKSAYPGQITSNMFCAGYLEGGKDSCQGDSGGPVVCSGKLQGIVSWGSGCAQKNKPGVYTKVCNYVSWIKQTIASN

Serine protease 1 [5] = biological target: T3, Serine protease 1; experiment: log1/Ki value was calculated against Trypsin; settings: read-out: Log 1/Ki (converted)
[6] = biological target: Prothrombin (Homo sapiens) (UniProt P00734); experiment: Inhibition against human plasma thrombin at 1.0 mM; type: cell-free
Method in brief: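 Highly purified human plasma thrombin in 0.2 M Tris/AcOH, pH 8.00, with H-D-Ile-Pro-Arg-p-nitroanilide (S-2288) as chromogenic substrate. Inhibition was measured at 1.0 mM inhibitor against 7.0 µM S-2288 (Km = 7.10 µM).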

[7] = biological target: T2, Urokinase-type plasminogen activator; experiment: Inhibition against Urokinase-type plasminogen activator
Plasminogen = Plasminogen (Homo sapiens, UniProt P00747); experiment: Inhibition against human plasmin was determined at 0.5 mM
Method in brief: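 Human plasmin chromogenic amidolysis assay with substrate S-2251. Inhibition was measured at 0.5 mM inhibitor against 0.3 mM S-2251 (Km = 0.664 mM).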

[8] = biological target: T1, Tissue-type plasminogen activator; experiment: The compound was tested for its inhibition against Tissue plasminogen activator at 1 mM when assayed against 0.3 mM S-2288 (Km = 0.673 mM); method in brief: as §1
Target sequence in this assay (P00750 whole entry): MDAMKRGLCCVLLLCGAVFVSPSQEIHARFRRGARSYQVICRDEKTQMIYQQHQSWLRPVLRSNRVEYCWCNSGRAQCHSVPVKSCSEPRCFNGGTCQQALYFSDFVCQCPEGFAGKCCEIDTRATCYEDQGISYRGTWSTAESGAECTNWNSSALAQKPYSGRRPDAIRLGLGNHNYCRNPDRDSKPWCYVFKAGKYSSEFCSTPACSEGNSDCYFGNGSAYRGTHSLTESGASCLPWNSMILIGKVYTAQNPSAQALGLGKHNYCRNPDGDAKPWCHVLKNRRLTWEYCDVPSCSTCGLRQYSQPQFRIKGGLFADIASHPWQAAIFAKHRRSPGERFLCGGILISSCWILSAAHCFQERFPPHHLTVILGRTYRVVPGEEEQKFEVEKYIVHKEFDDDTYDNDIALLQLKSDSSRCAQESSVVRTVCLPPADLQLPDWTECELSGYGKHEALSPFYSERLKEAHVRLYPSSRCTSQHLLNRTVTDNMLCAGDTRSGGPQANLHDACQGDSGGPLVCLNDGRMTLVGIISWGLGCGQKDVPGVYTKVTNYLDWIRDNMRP

Plasma kallikrein (Homo sapiens), sequence (P03952 20-390 limits assumed): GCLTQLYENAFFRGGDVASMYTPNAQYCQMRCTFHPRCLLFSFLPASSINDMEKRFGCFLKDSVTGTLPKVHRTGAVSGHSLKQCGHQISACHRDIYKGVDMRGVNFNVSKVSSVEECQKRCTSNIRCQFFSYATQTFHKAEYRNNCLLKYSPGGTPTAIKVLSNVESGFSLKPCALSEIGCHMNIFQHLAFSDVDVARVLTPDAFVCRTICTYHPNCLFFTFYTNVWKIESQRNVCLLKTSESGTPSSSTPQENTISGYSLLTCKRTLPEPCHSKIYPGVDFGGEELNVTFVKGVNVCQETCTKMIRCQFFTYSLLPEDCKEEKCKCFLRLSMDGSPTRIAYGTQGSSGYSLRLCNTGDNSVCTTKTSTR
Plasma kallikrein (Homo sapiens), sequence (P03952 391-638 limits assumed): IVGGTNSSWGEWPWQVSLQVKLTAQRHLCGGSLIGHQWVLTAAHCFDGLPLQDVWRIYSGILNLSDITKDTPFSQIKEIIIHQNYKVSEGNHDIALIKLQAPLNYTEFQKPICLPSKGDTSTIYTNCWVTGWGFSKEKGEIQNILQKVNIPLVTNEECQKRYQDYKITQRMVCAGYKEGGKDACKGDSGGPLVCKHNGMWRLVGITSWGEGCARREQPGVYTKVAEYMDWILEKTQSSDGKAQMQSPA
Plasminogen, sequence (P00747 97-580 limits assumed): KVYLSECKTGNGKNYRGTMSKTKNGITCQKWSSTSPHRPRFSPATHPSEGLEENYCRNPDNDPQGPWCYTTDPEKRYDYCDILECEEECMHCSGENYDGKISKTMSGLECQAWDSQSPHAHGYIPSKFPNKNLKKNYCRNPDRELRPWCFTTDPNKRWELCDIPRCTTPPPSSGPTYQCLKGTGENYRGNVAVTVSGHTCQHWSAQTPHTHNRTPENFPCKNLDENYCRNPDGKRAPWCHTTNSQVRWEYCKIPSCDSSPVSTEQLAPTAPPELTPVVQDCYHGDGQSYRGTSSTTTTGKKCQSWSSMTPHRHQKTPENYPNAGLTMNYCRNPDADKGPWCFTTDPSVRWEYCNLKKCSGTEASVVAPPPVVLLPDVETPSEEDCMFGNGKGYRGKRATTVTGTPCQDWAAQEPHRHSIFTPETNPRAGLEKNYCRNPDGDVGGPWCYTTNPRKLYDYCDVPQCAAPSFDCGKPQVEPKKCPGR
Plasminogen, sequence (P00747 581-810 limits assumed): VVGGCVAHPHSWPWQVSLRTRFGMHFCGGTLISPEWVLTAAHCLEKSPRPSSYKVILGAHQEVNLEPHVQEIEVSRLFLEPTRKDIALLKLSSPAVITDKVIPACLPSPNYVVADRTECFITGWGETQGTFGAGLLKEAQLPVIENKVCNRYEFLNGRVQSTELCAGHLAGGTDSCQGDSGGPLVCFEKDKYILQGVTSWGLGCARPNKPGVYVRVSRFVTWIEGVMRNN

| SMILES | inhibition [1] [%] | inhibition [2] [%] | Ki [3] [µM] | Ki (Serine protease 1 [4]) [µM] | Ki (Serine protease 1 [5]) [µM] | inhibition [6] [%] | Ki [7] [µM] | Ki (Plasminogen) [µM] | Ki [8] [µM] |
| --- | --- | --- | --- | --- | --- | --- | --- | --- | --- |
| CCc1ccc(NC(=N)N)cc1 | < 30 | < 45 | 90.8 | 5770 | 5770 | < 10 | 90.7 | – | – |
| COC(=O)c1ccc(NC(=N)N)cc1 | < 30 | < 45 | 1450 | 652 | 652 | < 10 | 1450 | – | – |
| N=C(N)Nc1ccccc1Cl | < 30 | < 45 | – | – | – | < 10 | – | – | – |
| N=C(N)Nc1ccccc1N | < 30 | < 45 | 388 | 1180 | 1180 | < 10 | 388 | – | – |
| Cc1ccc(NC(=N)N)cc1 | < 30 | < 45 | 15.6 | 318 | 318 | < 10 | 15.6 | – | – |
| NC(N)=Nc1ccccc1Cl | – | – | 103 | 898 | 897 | – | 103 | – | – |
| NC(N)=Nc1ccccc1[N+](=O)[O-] | – | – | 54.3 | 133 | 133 | – | 54.3 | – | – |
| N=C(N)Nc1ccc(F)cc1 | < 30 | < 45 | 72.4 | 808 | 807 | < 10 | 72.4 | – | – |
| N=C(N)Nc1cccc(Cl)c1 | < 30 | < 45 | – | – | – | < 10 | – | – | – |
| N=C(N)Nc1cccc(C(F)(F)F)c1 | < 30 | < 45 | – | – | – | < 10 | – | – | – |
| COc1ccc(NC(=N)N)cc1 | < 30 | < 45 | 676 | 5890 | 5890 | < 10 | 676 | – | – |
| Cc1ccccc1NC(=N)N | < 30 | < 45 | 259 | 3550 | 3550 | < 10 | 259 | – | – |
| N=C(N)Nc1ccc(C(F)(F)F)cc1 | < 30 | < 45 | 6.49 | 63.1 | 63.1 | < 10 | 6.49 | – | – |
| NC(N)=Nc1cccc(C(F)(F)F)c1 | – | – | 419 | 10700 | 10700 | – | 419 | – | – |
| NC(N)=Nc1cccc(Cl)c1 | – | – | 61.7 | 1100 | 1100 | – | 61.8 | – | – |
| N=C(N)Nc1ccc(Br)cc1 | < 30 | < 45 | 30.7 | 2780 | 2780 | < 10 | 30.7 | – | – |
| N=C(N)Nc1ccc(C(=O)O)cc1 [4-GUANIDINO-BENZOIC ACID] | < 30 | < 45 | 745 | 10000 | 10000 | < 10 | 745 | – | – |
| N=C(N)Nc1ccc(Cl)cc1 | < 30 | < 45 | 6.07 | 120 | 120 | < 10 | 6.07 | – | – |
| N=C(N)Nc1ccc([N+](=O)[O-])cc1 | < 30 | – | 20.6 | 352 | 352 | < 10 | 20.6 | – | – |
| N=C(N)Nc1ccccc1 [PHENYLGUANIDINE] | < 30 | – | 20.6 | 163 | 163 | < 10 | 20.6 | 2610 | 733 |
| N=C(N)Nc1ccc(/C=C/C(=O)O)cc1 | – | < 45 | 1320 | 4920 | 4920 | – | 1330 | – | – |
| N=C(N)Nc1ccccc1[N+](=O)[O-] | < 30 | < 45 | – | – | – | < 10 | – | – | – |
| COc1ccccc1NC(=N)N | < 30 | < 45 | 136 | 881 | 881 | < 10 | 136 | – | – |
